Source: PubChem BioAssay
Records with an inconclusive call do not appear.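 The calls were made as follows, unless noted: active = viability at or below 27.92% in each of two runs, the all-compound median minus 4 SD; inconclusive = no clear call, values can overlap the other calls; inactive = the rest.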

Columns and labels:
[1] = OD615 S. cerevisiae growth inhibition, permissive medium, pilot counter-assay, permissive growth control for S. cerevisiae lifespan shortening project (AID 705;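 active = growth inhibition above 25% in both replicates, a cutoff set 3 SD above the mean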); conditions: OD615, 24 h, at 10 µM, stronger effect = higher value
Summary of the method: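 System: Engineered DeaD yeast | Buffer or medium: SC raffinose/galactose permissive medium | Incubation: Cells pre-grown 4 h, then 24 h compound exposure, 30 °C humidified | Measured by: Absorbance (optical density) at 615 nm | Read-out: Reduction in yeast growth (OD615)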

[2] = Restrictive medium S. cerevisiae growth inhibition, OD615, pilot screen of yeast lifespan reduction project, restrictive growth control (AID 706;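 active = growth inhibition above a set limit, 3 SD over mean compound inhibition, in both replicates, cut at about 43% in these data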;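 also: modified DeaD lifespan yeast strain shifted to restrictive glucose medium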); conditions: OD615, 48 h, at 10 µM, stronger effect = higher value
Summary of the method: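 Material: modified S. cerevisiae; Medium: glucose-based CSMM-D restrictive medium; Compound dosing: one concentration, 10 µM final, 0.25% DMSO; Incubation: 48 h compound exposure at 30 °C; Measured by: OD615.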

[3] = viability gain of MRP-1-high H69AR cells under doxorubicin, pilot screen, MRP-1 activator project, CellTiter-Glo, duplicate (AID 807;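 active = viability increase at or above a cutoff of the median across tested compounds plus 3 SD, cut at about 8.5% in these data, passing the limit was not always enough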;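 also: compound pretreatment 18-22 h then 72 h combined with doxorubicin; 0% = doxorubicin alone and 100% = vehicle without doxorubicin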); conditions: H69AR viability with doxorubicin, CellTiter-Glo luminescence; at 10 µM; stronger effect = higher value
[4] = growth suppression of beta-catenin knockout HCT116, pilot screen, human colon tumor cells (AID 823;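 active = cell viability at or below a set limit in both duplicate runs, the limit being the all-compound median minus 4 SD, cut at about 23% in these data, passing the limit was not always enough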;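 also: 0% = wells killed by 20 µM Hyamine and 100% = untreated DMSO cell wells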); conditions: CellTiter-Glo, 60 h, at 10 µM, stronger effect = lower value
[5] = growth suppression of PTEN-deleted HCT116, pilot screen, cell-based, HCT116 clonal line, CellTiter-Glo (AID 824); conditions: 60 h, at 10 µM, stronger effect = lower value;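 also: 0% = 20 µM Hyamine control and 100% = vehicle cell control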
[6] = inhibitors of the yeast RAM network, pilot screen, dse1pr::URA3 reporter, 5-FOA selection (AID 869;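 active = inhibition over a set limit, the all-compound mean plus 3 SD, in both replicate runs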;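 also: 0% = DMSO wells with no growth and 100% = 10 µM 1-NA-PP1 with full growth; RAM network block rescues cells from 5-FOA so hits raise OD615 growth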); conditions: S. cerevisiae dse1pr::URA3 5-FOA growth, OD615, 2 d; at 10 µM; stronger effect = higher value; strain carries analog-sensitive mutant Cbk1 kinase
[7] = RAM signaling pathway blockade in yeast – S. cerevisiae, Pdr1DBD-CYC8 efflux-inhibited sensitized strain, primary screen (AID 1298;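 active = RAM network inhibition above 8.4% in each of two replicates, 3 SD over the compound average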;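 also: 0% = DMSO untreated cells without growth and 100% = 10 µM 1-NA-PP1 full growth; higher means more yeast growth rescued from 5-FOA killing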); conditions: S. cerevisiae cbk1-as DSE1-URA3 strain, 5-FOA growth OD615, 2 d; at 50 µM; stronger effect = higher value

CNC(=O)c1ccsc1NC(=O)c1ccc(Cl)s1
inactive: growth inhibition [1] -0.67% | growth inhibition [2] 14.4% | viability increase [3] -3.2% | viability [4] 103% | viability [5] 85.6% | inhibition [6] 1.08% | RAM network inhibition [7] 2.36%

Oc1[nH]c2ccccc2c1C=Nc1ccc2c(c1)OCO2
inactive: growth inhibition [1] -18.5% | growth inhibition [2] -9.39% | viability increase [3] -5.2% | viability [4] 75% | viability [5] 71.4% | inhibition [6] 1.74% | RAM network inhibition [7] 1.86%

CCNc1nc(C)cc(COC)c1C#N
inactive: growth inhibition [1] -6.41% | growth inhibition [2] -0.29% | viability increase [3] -0.27% | viability [4] 97.7% | viability [5] 102% | inhibition [6] 1.4% | RAM network inhibition [7] -0.06%

Cc1ccc(C)c(NC(=O)CSc2nc3c(c(=O)n2C)SC(C)C3)c1 (stereo not drawn)
inactive: growth inhibition [1] -3.99% | growth inhibition [2] -8.3% | viability increase [3] -3.24% | viability [4] 83.2% | viability [5] 90.8% | inhibition [6] 0.5% | RAM network inhibition [7] 3.86%

CC(=O)N1CCc2cc(C(=O)CN3CCN(c4cccc(Cl)c4)CC3)ccc21
inactive: growth inhibition [1] -11% | growth inhibition [2] -7.26% | viability increase [3] 0.32% | viability [4] 69.3% | viability [5] 76.8% | inhibition [6] 1.65% | RAM network inhibition [7] 3.12%

Cc1cccc(N2CCN(C(=O)C3CCN(c4nnc(-n5cccc5)s4)CC3)CC2C)c1 (stereo not drawn)
inactive: growth inhibition [1] -6.52% | growth inhibition [2] -21.5% | viability increase [3] -1.6% | viability [4] 40.1% | viability [5] 45% | inhibition [6] 0.825% | RAM network inhibition [7] 2.84%

COc1ccc(-n2nnc3c(=O)n(CC(=O)N4CCCc5ccccc54)cnc32)cc1
inactive: growth inhibition [1] -1.22% | growth inhibition [2] -1.47% | viability increase [3] -0.27% | viability [4] 95.2% | viability [5] 91.2% | inhibition [6] 2.3% | RAM network inhibition [7] 1.61%

CCCCNC(=O)CS(=O)Cc1nc(-c2cccs2)oc1C (stereo not drawn)
inactive: growth inhibition [1] -3.47% | growth inhibition [2] 21.5% | viability increase [3] -0.37% | viability [4] 97.6% | viability [5] 95.7% | inhibition [6] 1.57% | RAM network inhibition [7] 0.54%

Cc1cc(NC(=O)c2cc(C3CC3)on2)n(-c2ccccc2)n1
inactive: growth inhibition [1] -16.2% | growth inhibition [2] -17.8% | viability increase [3] -0.45% | viability [4] 101% | viability [5] 99.6% | inhibition [6] 0.355% | RAM network inhibition [7] 8.58%

NC(=O)COc1ccc(=O)n(-c2ccccc2)n1
inactive: growth inhibition [1] 2.42% | growth inhibition [2] 4.29% | viability increase [3] 0.84% | viability [4] 107% | viability [5] 105% | inhibition [6] 1.23% | RAM network inhibition [7] 1.14%

CCOc1ccc(N2CC(=O)SC2=S)cc1
inactive: growth inhibition [1] -6.07% | growth inhibition [2] -0.73% | viability increase [3] 1.09% | viability [4] 96.3% | viability [5] 95.9% | inhibition [6] 0.425% | RAM network inhibition [7] 7.05%

CCOc1ccc(C2CC(c3cccc(Cl)c3)n3nc(N)nc3N2)cc1 (stereo not drawn)
inactive: growth inhibition [1] 5.36% | growth inhibition [2] 7.05% | viability increase [3] -0.08% | viability [4] 92% | viability [5] 88.2% | inhibition [6] 1.14% | RAM network inhibition [7] 9.61%

COCCNC(=O)c1ccccc1NC(=O)C1COc2ccccc2O1 (stereo not drawn)
inactive: growth inhibition [1] -3.84% | growth inhibition [2] -0.665% | viability increase [3] -0.74% | viability [4] 95.8% | viability [5] 102% | inhibition [6] 2.8% | RAM network inhibition [7] 4.39%

COc1ccc(C2CC(c3ccc(F)cc3)Nc3nc(N)nn32)cc1OC (stereo not drawn)
inactive: growth inhibition [1] -0.9% | growth inhibition [2] 4.9% | viability increase [3] -0.13% | viability [4] 102% | viability [5] 92.4% | inhibition [6] 1.21% | RAM network inhibition [7] 7.75%

O=C(Nc1ccc(S(=O)(=O)N2CCOCC2)cc1)c1ccc(Cl)cc1
inactive: growth inhibition [1] -7.83% | growth inhibition [2] -8.68% | viability increase [3] -1.99% | viability [4] 61.1% | viability [5] 80.2% | inhibition [6] 2.31% | RAM network inhibition [7] 3.83%

COc1ccc2occ(C(=O)c3ccc(N=C(C)N(C)C)cc3)c2c1
inactive: growth inhibition [1] -7.86% | growth inhibition [2] -16.5% | viability increase [3] -1.53% | viability [4] 58.4% | viability [5] 70.1% | inhibition [6] 1.21% | RAM network inhibition [7] 0.89%

CCCCC(=O)Nc1nc(C)c(C(C)=O)s1
inactive: growth inhibition [1] -13.3% | growth inhibition [2] -2.2% | viability increase [3] 0.48% | viability [4] 98.8% | viability [5] 88.7% | inhibition [6] 1.14% | RAM network inhibition [7] -1%

CC(=O)N1CCc2cc(C(=O)CN3CCN(c4ccccc4F)CC3)ccc21
inactive: growth inhibition [1] -7.16% | growth inhibition [2] -7.33% | viability increase [3] -3.19% | viability [4] 93.7% | viability [5] 88% | inhibition [6] 2.17% | RAM network inhibition [7] 2.34%

Cc1cccc(OCCCCCNCCO)c1
inactive: growth inhibition [1] -16% | growth inhibition [2] -8.45% | viability increase [3] -0.72% | viability [4] 98.6% | viability [5] 94.6% | inhibition [6] 1.7% | RAM network inhibition [7] 0.57%

Cc1cc(N)n2ncc(-c3cccc(Br)c3)c2n1
inactive: growth inhibition [1] 2.1% | growth inhibition [2] -6.45% | viability increase [3] -6.91% | viability [4] 75.4% | viability [5] 71.8% | inhibition [6] 0.315% | RAM network inhibition [7] 1.65%

Cc1nnc(SCC(=O)N2CCOCC2)n1C
inactive: growth inhibition [1] -6.97% | growth inhibition [2] -18% | viability increase [3] -0.95% | viability [4] 106% | viability [5] 101% | inhibition [6] 2.25% | RAM network inhibition [7] 2.02%

COc1ccc2[nH]c(C)c(CN3CCC(C)CC3)c(=O)c2c1
inactive: growth inhibition [1] 0.03% | growth inhibition [2] -2.44% | viability increase [3] -2.02% | viability [4] 98.5% | viability [5] 90.8% | inhibition [6] 1.03% | RAM network inhibition [7] 2.42%

CCC(=O)N=c1sc2cc(F)cc(F)c2n1C
inactive: growth inhibition [1] -6.05% | growth inhibition [2] -7.75% | viability increase [3] -5.39% | viability [4] 93.4% | viability [5] 87.8% | inhibition [6] 1.4% | RAM network inhibition [7] 3.13%

COC(=O)C1=C(C)Nc2ccc(C)cc2S1
inactive: growth inhibition [1] 14.1% | growth inhibition [2] 29.2% | viability increase [3] -2.27% | viability [4] 98.8% | viability [5] 100% | inhibition [6] 1.25% | RAM network inhibition [7] 3.11%
